# Assay results reported in ChEMBL document CHEMBL4732243, “Design, synthesis, and structure activity relationship analysis of new betulinic acid derivatives as potent HIV inhibitors” (Eur J Med Chem, 2021).
# Tests used:
# [1] = system: Human immunodeficiency virus 1; assay: Antiviral activity against HIV-1 NL4-3 infected in human MT4 cells assessed as reduction in p24 gag protein incubated for 4 days by ELISA; type: functional, organism-based; conditions: Human immunodeficiency virus 1, NL4-3, MT4, 96 h
# Method in brief: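 MT-4 cells infected with HIV-1 NL4-3 at MOI 0.01, serial compound concentrations, in 96-well format. Supernatant p24 antigen measured by capture ELISA on day 4 post-infection. IC50 is the concentration that inhibits NL4-3 replication by 50%. Bevirimat run in parallel as the reference.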
# MT4 = assay: Cytotoxicity against human MT4 cells assessed as reduction in cell viability incubated for 2 days by CytoTox-Glo cytotoxicity assay; type: cell-based; conditions: mt4, 48 h, time 2 day
# Method in brief: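 Mock-infected MT-4 cells cultured 2 days with a range of compound concentrations. Viability measured by CytoTox-Glo, following the kit protocol, as percent viable cells. CC50 is the concentration giving a 50% reduction in cell viability.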
# [2] = system: Human immunodeficiency virus 1; assay: Potency index, ratio of IC50 for bevirimat to IC50 for test compound for antiviral activity against HIV-1 NL4-3 infected in human MT4 cells assessed as reduction in p24 gag protein incubated for 4 days by ELISA; type: functional; conditions: time 4 day
# Method in brief: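 MT-4 cells infected with HIV-1 NL4-3 at MOI 0.01 and cultured with the test compounds. Bevirimat was run in parallel as the reference control. Supernatant p24 was measured on day 4 post-infection by antigen-capture ELISA. IC50 is the concentration that inhibits NL4-3 replication by 50%. The index is the bevirimat IC50 divided by the test-compound IC50.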
Compound,IC50 ([1]; read-out: IC50) [nM],IC50 ([1]; read-out: pIC50 (converted)) [nM],CC50 (MT4) [nM],Ratio IC50 [2]
C=C(C)[C@@H]1CC[C@]2(C(=O)N3CCN(C(=O)/C=C/c4ccc(OCOC)c(OC)c4)CC3)CC[C@]3(C)[C@H](CC[C@@H]4[C@@]5(C)CC[C@H](OC(=O)CC(C)(C)C(=O)O)C(C)(C)[C@@H]5CC[C@]43C)[C@@H]12,25,25.1,> 2000,2
C=C(C)[C@@H]1CC[C@]2(C(=O)N3CCN(C(=O)/C=C/c4ccc(O)c(OC)c4)CC3)CC[C@]3(C)[C@H](CC[C@@H]4[C@@]5(C)CC[C@H](OC(=O)CC(C)(C)C(=O)O)C(C)(C)[C@@H]5CC[C@]43C)[C@@H]12,18,18.2,> 2000,2
